According to ChEMBL document CHEMBL1287679, “Tuning hydrophobicity of highly cationic tetradecameric Gramicidin S analogues using adamantane amino acids” (Bioorg Med Chem, 2010):
Values after ≈ are worked out from the molar mass of the structure shown. Where a SMILES comes first, the peptide text is derived from it. [ ]: non-standard residue; d: D form. Orn = NCCC[C@H](N)C(=O)O

What was measured:
Pseudomonas aeruginosa = test: Antimicrobial activity against Pseudomonas aeruginosa ATCC 27853 by broth dilution method; type: functional
Outline: (§1)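 Stored at −70 °C, grown at 35 °C on Columbia sheep-blood agar, then suspended in physiological saline to OD 0.1 AU at 595 nm and diluted 100× in saline. 2 µL inoculum was added to 50 µL cation-adjusted Mueller Hinton II broth. Peptides in methanol (4 g/L stock) were diluted in water, then two-fold in broth (64–1 mg/L). Incubation was 35 °C for 24–48 h. MIC is the lowest concentration inhibiting growth.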

Staphylococcus aureus [1] = test: Antimicrobial activity against Staphylococcus aureus ATCC 29213 by broth dilution method; type: functional
Outline: (§2)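 Frozen (−70 °C) stocks grown at 35 °C on Columbia sheep-blood agar, suspended in physiological saline to OD595 0.1, diluted 100×; 2 µL inoculum into 50 µL cation-adjusted Mueller Hinton II broth in 96-well plates. Peptides dissolved in methanol (4 g/L), diluted in water, two-fold serial dilutions in broth (64–1 mg/L). Incubation at 35 °C, 24–48 h; MIC = lowest concentration inhibiting growth.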

Staphylococcus aureus [2] = test: Antimicrobial activity against methicillin-resistant Staphylococcus aureus isolate 1110301981 by broth dilution method; type: functional; outline: as §2
Escherichia coli = test: Antimicrobial activity against Escherichia coli ATCC 25922 by broth dilution method; type: functional; outline: as §1
Staphylococcus aureus [3] = test: Antimicrobial activity against methicillin-resistant Staphylococcus aureus N133 by broth dilution method; type: functional; outline: as §2
[4] = system: Staphylococcus epidermidis; test: Antimicrobial activity against Staphylococcus epidermidis ATCC 12228 by broth dilution method; type: functional; outline: as §1
Enterococcus faecalis = test: Antimicrobial activity against Enterococcus faecalis ATCC 29212 by broth dilution method; type: functional; outline: as §1
Bacillus cereus = test: Antimicrobial activity against Bacillus cereus ATCC 11778 by broth dilution method; type: functional; outline: as §1
Staphylococcus aureus [5] = test: Antimicrobial activity against methicillin-resistant Staphylococcus aureus N229 by broth dilution method; type: functional; outline: as §2
Staphylococcus aureus [6] = test: Antimicrobial activity against methicillin-resistant Staphylococcus aureus ATCC 49775 by broth dilution method; type: functional; outline: as §2
[7] = Therapeutic index, concentration required to achieve 100% hemolysis in erythrocyte to MIC for Escherichia coli ATCC 25922; details: erythrocytes
Outline: (§3)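 Therapeutic index was taken as the concentration for 100% haemolysis divided by MIC for the given strain.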

[8] = Therapeutic index, concentration required to achieve 100% hemolysis in erythrocyte to MIC for Staphylococcus aureus ATCC 29213; details: erythrocytes; outline: as §3
[9] = Toxicity in Erythrocyte assessed as concentration required to achieve 100% hemolysis after 4 hrs; type: cell-based
Outline: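 Heparinized fresh blood was centrifuged (1000g, 10 min, 10 °C). Erythrocytes were washed three times in 0.85% saline and diluted to a 1/25 packed volume. Peptides were prepared as a 1.5 mM stock in 30% DMSO/0.5 mM saline and serially two-fold diluted in triplicate rows. 1% Triton-X served as the full-lysis control. Incubation was 37 °C for 4 h, then centrifugation; supernatant was read. Value is the concentration giving 100% lysis.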

Staphylococcus aureus [10] = test: Antimicrobial activity against community acquired methicillin-resistant Staphylococcus aureus isolate 1110301146 by broth dilution method; type: functional; outline: as §2
Staphylococcus aureus [11] = test: Antimicrobial activity against methicillin-resistant Staphylococcus aureus ATCC 43300 by broth dilution method; type: functional; outline: as §2

Compound	MIC (Pseudomonas aeruginosa) [mg/L]	MIC (Staphylococcus aureus [1]) [mg/L]	MIC (Staphylococcus aureus [2]) [mg/L]	MIC (Escherichia coli) [mg/L]	MIC (Staphylococcus aureus [3]) [mg/L]	MIC [4] [mg/L]	MIC (Enterococcus faecalis) [mg/L]	MIC (Bacillus cereus) [mg/L]	MIC (Staphylococcus aureus [5]) [mg/L]	MIC (Staphylococcus aureus [6]) [mg/L]	selectivity ratio [7]	selectivity ratio ([8]; read-out: Ratio)	Activity [9] [µM]	MIC (Staphylococcus aureus [10]) [mg/L]	MIC (Staphylococcus aureus [11]) [mg/L]	selectivity ratio ([8]; read-out: TI)
NCCC[C@@H]1NC(=O)[C@H](CC23CC4CC(CC(C4)C2)C3)NC(=O)[C@H](CCCN)NC(=O)[C@H](C23CC4CC(CC(C4)C2)C3)NC(=O)[C@H](CCCN)NC(=O)[C@@H]2CCCN2C(=O)[C@@H](Cc2ccccc2)NC(=O)[C@H](CCCN)NC(=O)[C@H](CC23CC4CC(CC(C4)C2)C3)NC(=O)[C@H](CCCN)NC(=O)[C@H](C23CC4CC(CC(C4)C2)C3)NC(=O)[C@H](CCCN)NC(=O)[C@@H]2CCCN2C(=O)[C@@H](Cc2ccccc2)NC1=O	64 (≈ 32.5 µM)	64 (≈ 32.5 µM)	32 (≈ 16.3 µM)	64 (≈ 32.5 µM)	32 (≈ 16.3 µM)	32 (≈ 16.3 µM)	32 (≈ 16.3 µM)	2 (≈ 1.02 µM)	32 (≈ 16.3 µM)	32 (≈ 16.3 µM)	0.12	0.1	7.8	32 (≈ 16.3 µM)	32 (≈ 16.3 µM)	
CC(C)C[C@@H]1NC(=O)[C@H](CCCN)NC(=O)[C@H](C23CC4CC(CC(C4)C2)C3)NC(=O)[C@H](CCCN)NC(=O)[C@@H]2CCCN2C(=O)[C@@H](Cc2ccccc2)NC(=O)[C@H](CCCN)NC(=O)[C@H](CC(C)C)NC(=O)[C@H](CCCN)NC(=O)[C@H](C23CC4CC(CC(C4)C2)C3)NC(=O)[C@H](CCCN)NC(=O)[C@@H]2CCCN2C(=O)[C@@H](Cc2ccccc2)NC(=O)[C@H](CCCN)NC1=O	16 (≈ 8.98 µM)	8 (≈ 4.49 µM)	8 (≈ 4.49 µM)	16 (≈ 8.98 µM)	8 (≈ 4.49 µM)	8 (≈ 4.49 µM)	8 (≈ 4.49 µM)	2 (≈ 1.12 µM)	8 (≈ 4.49 µM)	8 (≈ 4.49 µM)	2	3.9	31.3	8 (≈ 4.49 µM)	8 (≈ 4.49 µM)	
CC(C)C[C@@H]1NC(=O)[C@H](CCCCN)NC(=O)[C@H](C(C)C)NC(=O)[C@@H]2CCCN2C(=O)[C@@H](Cc2ccc(O)cc2)NC(=O)[C@H](CC(C)C)NC(=O)[C@H](CCCCN)NC(=O)[C@H](C(C)C)NC(=O)[C@H](CCCCN)NC(=O)[C@H](CC(C)C)NC(=O)[C@@H]2CCCN2C(=O)[C@@H](Cc2ccc(O)cc2)NC(=O)[C@H](C(C)C)NC(=O)[C@H](CCCCN)NC1=O (cyclo(VKLKV[dY]PLKVKL[dY]P))	> 64	> 64		> 64		64 (≈ 38.3 µM)	32 (≈ 19.2 µM)	32 (≈ 19.2 µM)								
CC(C)C[C@@H]1NC(=O)[C@H](CCCN)NC(=O)[C@H](C(C)C)NC(=O)[C@@H]2CCCN2C(=O)[C@@H](Cc2ccccc2)NC(=O)[C@H](CC(C)C)NC(=O)[C@H](CCCN)NC(=O)[C@H](C(C)C)NC(=O)[C@@H]2CCCN2C(=O)[C@@H](Cc2ccccc2)NC1=O [GRAMICIDIN S] (cyclo(L[dF]PV[Orn]L[dF]PV[Orn]))	32 (≈ 28 µM)	32 (≈ 28 µM)	16 (≈ 14 µM)	64 (≈ 56.1 µM)	16 (≈ 14 µM)	8 (≈ 7.01 µM)	8 (≈ 7.01 µM)	8 (≈ 7.01 µM)	8 (≈ 7.01 µM)	8 (≈ 7.01 µM)	2		62.5	16 (≈ 14 µM)	8 (≈ 7.01 µM)	2
CC(C)[C@@H]1NC(=O)[C@H](CCCN)NC(=O)[C@@H]2CCCN2C(=O)[C@@H](Cc2ccccc2)NC(=O)[C@H](CCCN)NC(=O)[C@H](CC23CC4CC(CC(C4)C2)C3)NC(=O)[C@H](CCCN)NC(=O)[C@H](C23CC4CC(CC(C4)C2)C3)NC(=O)[C@H](CCCN)NC(=O)[C@@H]2CCCN2C(=O)[C@@H](Cc2ccccc2)NC(=O)[C@H](CCCN)NC(=O)[C@H](CC23CC4CC(CC(C4)C2)C3)NC(=O)[C@H](CCCN)NC1=O	16 (≈ 8.54 µM)	16 (≈ 8.54 µM)	16 (≈ 8.54 µM)	32 (≈ 17.1 µM)	16 (≈ 8.54 µM)	4 (≈ 2.13 µM)	8 (≈ 4.27 µM)	4 (≈ 2.13 µM)	16 (≈ 8.54 µM)	16 (≈ 8.54 µM)	1	1	15.6	32 (≈ 17.1 µM)	16 (≈ 8.54 µM)	
